Screening data as filed in PubChem BioAssay.
ABCG2 block = human ABCG2 inhibition, ABCB1 as counter-screen. AID 1325. IgMXP3 cells, JC-1 efflux, flow cytometry. Q9UNQ0. inhibition, % at 6.6 µM. hit rate 0.1% among 190,000;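 active = inhibition above 80%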;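 note: 0% = DMSO and 100% = nicardipine control wells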
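Incubation: cells with compound and JC-1, 10 min at 25 °C, rotating, no wash / Test system: IgMXP3 (ABCG2) plus far-red-tagged CCRF-Adr (ABCB1) cells / Compound dosing: one concentration, 6.6 µM final / Also added: JC-1 fluorescent substrate / Evaluation: efflux inhibition in percent versus controls / Detection: flow cytometry, 530 nm JC-1 signal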
ABCB1 block = human ABCB1 inhibition, ABCG2 as counter-screen | P08183 | CCRF-Adr cells, JC-1 efflux, flow cytometry | inhibition, % at 6.6 µM | hit rate 0.067% among 190,000 | AID 1326; in the data active = inhibition above about 40%;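 note: 0% = vehicle and 100% = reference inhibitor; higher value means more JC-1 retained so stronger ABCB1 efflux block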
Target sequence (P08183 whole entry, looked up): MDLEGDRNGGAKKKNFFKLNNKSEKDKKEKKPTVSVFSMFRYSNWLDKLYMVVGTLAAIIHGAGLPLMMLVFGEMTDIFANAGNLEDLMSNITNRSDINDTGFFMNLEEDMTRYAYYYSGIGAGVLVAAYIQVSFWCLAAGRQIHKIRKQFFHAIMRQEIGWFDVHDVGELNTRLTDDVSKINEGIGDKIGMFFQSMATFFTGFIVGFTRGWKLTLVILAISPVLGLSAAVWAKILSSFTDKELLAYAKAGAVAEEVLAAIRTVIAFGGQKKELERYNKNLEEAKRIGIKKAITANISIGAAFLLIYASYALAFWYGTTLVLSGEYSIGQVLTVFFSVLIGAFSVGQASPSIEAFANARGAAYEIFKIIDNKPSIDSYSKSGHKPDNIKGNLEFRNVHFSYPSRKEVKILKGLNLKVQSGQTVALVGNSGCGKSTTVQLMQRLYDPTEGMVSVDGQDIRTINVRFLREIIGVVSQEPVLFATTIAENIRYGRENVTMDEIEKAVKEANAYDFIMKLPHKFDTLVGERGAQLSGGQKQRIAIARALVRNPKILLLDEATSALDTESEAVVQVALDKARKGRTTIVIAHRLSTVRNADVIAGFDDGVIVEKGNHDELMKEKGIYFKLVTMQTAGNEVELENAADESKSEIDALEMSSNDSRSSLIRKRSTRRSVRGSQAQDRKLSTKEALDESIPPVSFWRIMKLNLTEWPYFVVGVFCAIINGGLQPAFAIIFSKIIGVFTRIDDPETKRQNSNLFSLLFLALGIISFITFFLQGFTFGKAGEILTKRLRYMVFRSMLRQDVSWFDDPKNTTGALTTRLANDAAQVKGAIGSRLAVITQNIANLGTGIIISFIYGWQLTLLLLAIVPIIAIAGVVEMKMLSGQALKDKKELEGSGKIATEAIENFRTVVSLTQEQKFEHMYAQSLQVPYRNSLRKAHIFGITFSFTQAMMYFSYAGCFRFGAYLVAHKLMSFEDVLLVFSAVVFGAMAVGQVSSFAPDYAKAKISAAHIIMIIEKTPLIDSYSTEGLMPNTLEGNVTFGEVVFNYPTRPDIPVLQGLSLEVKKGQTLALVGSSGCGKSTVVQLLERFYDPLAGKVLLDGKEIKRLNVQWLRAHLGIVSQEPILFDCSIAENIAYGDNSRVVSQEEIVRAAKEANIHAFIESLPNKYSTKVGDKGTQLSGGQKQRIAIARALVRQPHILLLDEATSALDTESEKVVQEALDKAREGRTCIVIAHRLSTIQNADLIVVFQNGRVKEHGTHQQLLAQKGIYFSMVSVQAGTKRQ
L major viab = Leishmania major promastigote growth inhibition. hit rate 9% among 200,000. Leishmania major promastigotes, resazurin fluorescence viability. inhibition, % at 10 µM. AID 1063; in the data active = inhibition above about 50%;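 note: promastigotes grown with compound for 44 hours at 28 °C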
RAM network inh = blocks the yeast RAM network. S. cerevisiae dse1pr::URA3 reporter, 5-FOA growth OD615, 2 d; analog-sensitive cbk1-as2 kinase mutant strain. inhibition, % at 50 µM. hit rate 1.8% among 190,000;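 active = inhibition above a set limit, 3 SD over mean compound inhibition, cut at about 8.4% in these data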;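 note: 0% = DMSO-only wells with no growth and 100% = 10 µM 1-NA-PP1 full growth; inhibition rescues growth on 5-FOA so higher OD means more RAM inhibition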
WT yeast gro inh = growth inhibition of WT yeast, mitochondrial fusion screen; hit rate 2.1% among 190,000; AID 1362; inhibition, % at 10 µM; mitochondrial fusion phenotypic screen, WT strain; in the data active = inhibition above about 58%; tested in S. cerevisiae
* marks the source's active call; other numbers are inactive results; / = no result shown. Hits are enriched below; roughly 12% of the tested compounds scored in any of these assays.

SMILES	ABCG2 block	ABCB1 block	L major viab	RAM network inh	WT yeast gro inh
COc1ccc(C[C@@H]2c3cc(O)c(OC)cc3CCN2C)cc1O	-6	0	-6	1	-8
CCOC(=O)C1(CCOc2ccccc2)CCN(Cc2ccc(C)s2)CC1	2	1	81*	1	26
COc1cc(OC)c(C=O)c(OC(=O)N(C)C)c1	7	0	-4	0	9
O=C1NC(=O)N(c2cccc(Br)c2)C(=O)/C1=C/c1ccsc1	-3	-1	-3	0	-7
Cc1ccc(NP(=O)(Oc2ccccc2F)Oc2ccccc2F)cc1	2	0	13	8	6
CCCCCCOc1ccc(CN2CCN(C)CC2)cc1	4	1	100*	1	24
CCC(C)NC(=O)c1c(N)n(Cc2ccc3c(c2)OCO3)c2nc3ccccc3nc12 (centres undefined)	3	0	65*	7	-2
O=c1[nH]sc2cc(F)ccc12	9	0	78*	1	73*
CN1CC(C(=O)c2ccccc2)C(C(=O)c2ccccc2)C1 (centres undefined)	1	0	3	0	6
O=C(COc1ccccc1)N1CCN(CC(O)COc2ccccc2)CC1 (centres undefined)	2	1	18	1	8
Cn1cnc([N+](=O)[O-])c1Sc1ccc([N+](=O)[O-])cc1	-3	-1	84*	1	-5
CN1C(=O)C(=Cc2ccc(N3CCOCC3)o2)C(=O)N(C)C1=O	8	1	-2	0	-1
O=c1[nH]c(=S)n(Cc2ccc(F)cc2)c(O)c1/C=N/N1CCCCCC1	-12	-1	-8	5	14
CCOc1ccc(N2C(=O)/C(=C\c3cccs3)C(=O)NC2=S)cc1	-3	-1	100*	5	18
C=CCC1C(=O)NC(=S)NC1=O	-1	0	7	2	-8
Cc1cccc(N/N=C(\C(N)=O)C2=NC(C)(C)Cc3ccccc32)c1	12	1	36	0	57
O=[N+]([O-])c1ccc(C2[C@H]3C(c4ccccc4)=NC4(CCCCC4)N23)cc1 (some centres undefined)	4	1	11	2	37
Cc1ccsc1C(=O)C1CCCN(Cc2ccccc2O)C1 (centres undefined)	1	1	22	1	-13
CCN1CCN(c2cc(N3CCCC3)c(F)cc2[N+](=O)[O-])CC1	23	1	71*	0	2
COc1ccc(N2CCN(C(CNC(=O)Oc3ccccc3)c3cccnc3)CC2)cc1 (centres undefined)	-2	1	92*	0	2
COc1cc(-n2c(=S)[nH]c3ccccc3c2=O)c(Cl)cc1Cl	4	0	5	3	-17
CCCCN1C(=O)/C(=C/C=C/c2ccco2)C(=O)NC1=S	-33	-4	9	6	13
CCOC(=O)[C@@]12C(=O)C(=O)N[C@]1(c1ccccc1)C1OCCCC12 (some centres undefined)	7	1	-4	1	5
CCN1CC2([N+](=O)[O-])CC=C(Cl)C([N+](=O)[O-])(C1)C2 (centres undefined)	8	0	-3	0	-1
CN1CCN(Cc2nnc3n2-c2ccc(Cl)cc2C(c2ccccc2)=NC3)CC1	-2	0	-5	0	7
SMILES	ABCG2 block	ABCB1 block	L major viab	RAM network inh	WT yeast gro inh
COc1ccc(CCNC2CCCCC2)cc1	-2	0	20	-1	-22
O=C(N/N=C1/CN2CCC1CC2)c1cc2ccccc2cc1O	-2	0	92*	0	-3
CC1CN(C)C(C)(C)CC1(O)c1ccccc1 (centres undefined)	1	0	57*	1	-7
CCC(C)NC(=O)c1c(N)n(CC2CCCO2)c2nc3ccccc3nc12 (centres undefined)	70	6	67*	9.1*	23
Cc1ccccc1-n1c(O)c(/C=N/N2CCOCC2)c(=O)[nH]c1=S	0	1	-3	0	0
O=Cc1c(C(=O)O)n(Cc2ccc(Cl)cc2)c2ccccc12	-4	-1	-3	2	-14
O=C(COc1ccccc1)N1CCN(C/C=C/c2ccccc2)CC1	1	1	92*	1	4
CCC(C)OC(=O)c1c(N)n(Cc2cccs2)c2nc3ccccc3nc12 (centres undefined)	2	0	91*	4	18
C=CCNC(=O)c1c(N)n(Cc2ccco2)c2nc3ccccc3nc12	19	1	100*	5	-2
CC(C)c1ccc(N2C(=O)NC(=O)/C(=C/C=C/c3ccco3)C2=O)cc1	-1	0	94*	2	-7
COc1cccc(CN2CCCCC2c2cccnc2)c1 (centres undefined)	2	1	72*	1	-11
CC(=O)c1cn(CCCOc2ccccc2)c2ccccc12	13	2	14	2	6
CCC(CO)(C(=O)OC1C[N+]2(C)CCC1CC2)c1ccccc1 (centres undefined)	7	2	-11	1	3
Cc1cccc(CN2CCN(Cc3ccc(Cl)cc3)CC2)c1	2	0	89*	0	31
CCCCn1c(NS(=O)(=O)c2ccccc2)c(C(=O)OCC)c2nc3ccccc3nc21	-4	0	99*	3	15
CC(=NCCCN1CCOCC1)c1c(O)n(Cc2ccccc2)c(=O)[nH]c1=O	16	1	90*	2	6
O=C(Nc1ccc(C(F)(F)F)cc1)c1cccn(Cc2ccc3c(c2)OC(F)(F)O3)c1=O	5	1	-4	10*	44
CCC(=NCc1ccc2c(c1)OCO2)c1c(O)n(C2CCCCC2)c(=O)[nH]c1=O	4	1	17	4	62*
O=C1CCN(C(=O)C(Cl)Cl)N1	-1	0	-7	1	-11
CN1C(=O)CN=C(c2ccc(Cl)cc2)c2cc(Cl)ccc21	0	0	-1	-1	-1
CN1CC[C@]2(c3cccc(O)c3)Cc3nc4ccccc4cc3C[C@H]2C1	-1	/	/	/	-5
Cc1cccc(-n2c(/C=C/c3ccc([N+](=O)[O-])o3)nc3ccccc3c2=O)c1	4	2	88*	3	46
O=C(O)CCCc1ccc(N(CCCl)CCCl)cc1	0	0	-8	9.8*	-3
CNC(=S)N1CCn2cccc2C1c1cccnc1 (centres undefined)	2	1	68*	0	0
